The source of these data is ChEMBL document CHEMBL4699633, “Total Syntheses of Prenylated Isoflavones from Erythrina sacleuxii and Their Antibacterial Activity: 5-Deoxy-3'-prenylbiochanin A and Erysubin F” (J Nat Prod, 2020).

In one experiment the test system is Listeria monocytogenes. Nature of the experiment: Antibacterial activity against Listeria monocytogenes assessed as reduction in microbial growth measured every 5 mins for 24 hrs. Format: functional.
Experiment [1] concerns Plasmodium falciparum. Put plainly: Antiplasmodial activity against chloroquine-resistant Plasmodium falciparum W2 by [3H]-hypoxanthine incorporation assay. Type of experiment: functional, organism-based.
Experiment [2] has as its system Plasmodium falciparum. Put plainly: Antiplasmodial activity against chloroquine-sensitive Plasmodium falciparum D6 by [3H]-hypoxanthine incorporation assay. Format: functional, organism-based.
The test system of experiment [3] is Staphylococcus aureus. Put plainly: Antibacterial activity against methicilin-resistant Staphylococcus aureus ATCC 43300 assessed as reduction in microbial growth after 18 hrs by agar dilution method. Type of experiment: functional. The method in brief: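 MRSA ATCC 43300 tested by standardized agar dilution. Compounds dissolved in DMSO and 2-fold serially diluted in solvent, then added to Mueller Hinton agar at 1% v/v DMSO final. Inoculum from overnight culture, photometrically adjusted. Plates incubated aerobically at 37 °C for 18 h. Vancomycin served as positive control. DMSO-only (1% v/v) plates served as negative control. Read-out was MIC.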

The test system of experiment [4] is Salmonella enterica subsp. enterica. Put plainly: Antibacterial activity against Salmonella enterica subsp.enterica NCTC 13349 assessed as reduction in microbial growth after 18 hrs by agar dilution method. Format: functional. The procedure, abridged: (§1)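 Agar dilution on Mueller Hinton agar; compounds dissolved in DMSO, 2-fold serial dilutions in solvent added to agar (DMSO 1% v/v final). Inocula from overnight cultures, adjusted photometrically. Plates incubated aerobically at 37 °C for 18 h. Vancomycin or ampicillin as positive controls, DMSO-only plates as negative controls.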

In the next experiment the test system is Escherichia coli. Nature of the experiment: Antibacterial activity against Escherichia coli ATCC 25922 assessed as reduction in microbial growth after 18 hrs by agar dilution method. Type of experiment: functional. The procedure, abridged:
as §1

The test system of a further experiment is Candida albicans. Nature of the experiment: Antifungal activity against Candida albicans ATCC 90028 assessed as reduction in microbial growth after 48 hrs by agar dilution method. Format: functional. The procedure, abridged: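 Agar dilution in yeast extract peptone dextrose (YPD) agar; compounds in DMSO, 2-fold serial dilutions added to medium (DMSO 1% v/v final). Inoculum from overnight culture, adjusted photometrically. Plates incubated at 30 °C for 48 h. Amphotericin B as positive control, DMSO-only plates as negative control.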
Background: Agar dilution tests growth on a series of plates holding different concentrations.

For experiment [5], the system named is Staphylococcus aureus. Nature of the experiment: Antibacterial activity against methicillin-resistant Staphylococcus aureus assessed as reduction in microbial growth after 24 hrs by two-fold serial dilution method. Type of experiment: functional.
Experiment [6] relates to Mycobacterium tuberculosis. Nature of the experiment: Antimycobacterial activity against Mycobacterium tuberculosis. Format: functional.

Converted amounts (≈) assume the structure as drawn.

For `CC(C)=CCc1c(O)cc(O)c2c(=O)c(-c3ccc(O)cc3)coc12`, in the experiment with Listeria monocytogenes, the minimum inhibitory concentration (MIC) (usually the smallest concentration in the dilution series that meets the test's criterion for growth inhibition) is more than 148 µM.

For `COc1ccc(-c2coc3cc(O)ccc3c2=O)cc1CC=C(C)C`, the IC50 in the experiment on Plasmodium falciparum [1] and in the experiment on Plasmodium falciparum [2] was 20 µM in each case. Further, the MIC in the experiment with Staphylococcus aureus [3] is more than 155 µM; in experiment [4], more than 190 µM; with Escherichia coli, more than 95.1 µM; with Candida albicans, more than 95.1 µM.

With `CC(C)=CCc1cc(-c2cc(=O)c3ccc(O)c(CC=C(C)C)c3o2)ccc1O`, the MIC with Staphylococcus aureus [3] is 20.5 µM; in experiment [4] it was more than 82 µM; in the experiment with Escherichia coli it was more than 82 µM; with Candida albicans, more than 82 µM.

Take `C[C@@H]1[C@H](O)[C@@H](C)/C=C/C=C/C=C/C=C/C=C/C=C/C=C/[C@H](O[C@@H]2O[C@H](C)[C@@H](O)[C@H](N)[C@@H]2O)C[C@@H]2O[C@](O)(C[C@@H](O)C[C@@H](O)[C@H](O)CC[C@@H](O)C[C@@H](O)CC(=O)O[C@H]1C)C[C@H](O)[C@H]2C(=O)O` [AMPHOTERICIN B]: the minimal inhibitory concentration (MIC) in the experiment with Candida albicans is 0.5 µM.

Take `CC1(C)S[C@@H]2[C@H](NC(=O)[C@H](N)c3ccccc3)C(=O)N2[C@H]1C(=O)O` [AMPICILLIN]: the MIC (in experiment [4]; in the experiment on Escherichia coli) was 11.4 µM throughout.

On to `CC(C)=CCc1cc(-c2coc3cc(O)cc(O)c3c2=O)ccc1O` [CORYLIN], for which the MIC in the experiment on Listeria monocytogenes was found to be 59.1 µM.

Take `CC(C)=CCc1cc(-c2coc3c(CC=C(C)C)c(O)ccc3c2=O)ccc1O` [ERYSUBIN F]: the MIC was 256 µM with Staphylococcus aureus [5]; 32 µM (≈ 12.5 µg/mL) in experiment [6]; 15.4 µM in the experiment with Staphylococcus aureus [3]; more than 82 µM in experiment [4]; more than 82 µM in the experiment with Escherichia coli; more than 82 µM in the experiment with Candida albicans.

Turning to `CN[C@H](CC(C)C)C(=O)N[C@H]1C(=O)N[C@@H](CC(N)=O)C(=O)N[C@H]2C(=O)N[C@H]3C(=O)N[C@H](C(=O)N[C@H](C(=O)O)c4cc(O)cc(O)c4-c4cc3ccc4O)[C@H](O)c3ccc(c(Cl)c3)Oc3cc2cc(c3O[C@@H]2O[C@H](CO)[C@@H](O)[C@H](O)[C@H]2O[C@H]2C[C@](C)(N)[C@H](O)[C@H](C)O2)Oc2ccc(cc2Cl)[C@H]1O` [VANCOMYCIN], in the experiment on Staphylococcus aureus [3], the MIC came out at 0.5 µM.

For `CC(C)=CCc1c(O)cc2occ(-c3ccc(O)cc3)c(=O)c2c1O` [WIGHTEONE], the MIC in the experiment on Listeria monocytogenes amounted to 29.6 µM.
